Measurements from ChEMBL document CHEMBL4689842, “EUbOPEN Chemogenomics Library wave 1” (2021).
Where “and” joins values, the source holds several entries; their conditions need not be identical. Equal entries are not always repeated.

System: U2OS
Experiment: Multiplex assay against U2OS
Assay type: toxicity, cell-based
Details: human
Method in brief: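 Live cells were stained at seeding with Hoechst33342, BioTracker Green Microtubule Cytoskeleton Dye, MitoTracker Red and Annexin V Alexa Fluor 680, then imaged on a CQ1 microscope at 37°C and 5% CO2 after compound addition. CellPathfinder machine-learning gating split cells into Hoechst high-intensity objects or normal cells. Normal cells were split into healthy, pyknosed or fragmented nuclei, and pyknosed cells into mitotic or apoptotic. Tubulin, mitochondrial-mass and membrane-permeability phenotypes are per cents of healthy-nucleus cells.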

[1] = 12 h, 1 µM, compound concentration 1 uM, replicate 1
[2] = 12 h, 1 µM, compound concentration 1 uM, replicate 2
[3] = 12 h, 10 µM, compound concentration 10 uM, replicate 1
[4] = 12 h, 10 µM, compound concentration 10 uM, replicate 2
[5] = 24 h, 1 µM, compound concentration 1 uM, replicate 1
[6] = 24 h, 1 µM, compound concentration 1 uM, replicate 2
[7] = 24 h, 10 µM, compound concentration 10 uM, replicate 1
[8] = 24 h, 10 µM, compound concentration 10 uM, replicate 2
[9] = 48 h, 1 µM, compound concentration 1 uM, replicate 1
[10] = 48 h, 1 µM, compound concentration 1 uM, replicate 2
[11] = 48 h, 10 µM, compound concentration 10 uM, replicate 1
[12] = 48 h, 10 µM, compound concentration 10 uM, replicate 2

Cc1c(-c2ccc(O)cc2)n(Cc2ccc(OCCN3CCCCCC3)cc2)c2ccc(O)cc12 [BAZEDOXIFENE]
Population Apoptotic (%) [1]: 58% | Population Fragmented Nuclei (%) [1]: 22% | Population Healthy Nuclei (%) [1]: 67% | Population Hoechst High Intensity Objects (%) [1]: 15% | Population Membrane Permeable-Phenotype (%) [1]: 3% | Population Mitochondria Different-Phenotype (%) [1]: 13% | Population Mitotic Cells (%) [1]: 41% | Population Normal (%) [1]: 84% | Population Pyknosed Nuclei (%) [1]: 9% | Population Tubulin-Different-Phenotype (%) [1]: 20% | Total Cell Count [1]: 144 | Population Apoptotic (%) [2]: 0% | Population Fragmented Nuclei (%) [2]: 13% | Population Healthy Nuclei (%) [2]: 81% | Population Hoechst High Intensity Objects (%) [2]: 10% | Population Membrane Permeable-Phenotype (%) [2]: 5% | Population Mitochondria Different-Phenotype (%) [2]: 20% | Population Mitotic Cells (%) [2]: 100% | Population Normal (%) [2]: 89% | Population Pyknosed Nuclei (%) [2]: 4% | Population Tubulin-Different-Phenotype (%) [2]: 17% | Total Cell Count [2]: 48 | Population Apoptotic (%) [3]: 41% | Population Fragmented Nuclei (%) [3]: 24% | Population Healthy Nuclei (%) [3]: 43% | Population Hoechst High Intensity Objects (%) [3]: 4% | Population Membrane Permeable-Phenotype (%) [3]: 23% | Population Mitochondria Different-Phenotype (%) [3]: 97% | Population Mitotic Cells (%) [3]: 58% | Population Normal (%) [3]: 95% | Population Pyknosed Nuclei (%) [3]: 32% | Population Tubulin-Different-Phenotype (%) [3]: 98% | Total Cell Count [3]: 190 | Population Apoptotic (%) [4]: 60% | Population Fragmented Nuclei (%) [4]: 7% | Population Healthy Nuclei (%) [4]: 56% | Population Hoechst High Intensity Objects (%) [4]: 2% | Population Membrane Permeable-Phenotype (%) [4]: 26% | Population Mitochondria Different-Phenotype (%) [4]: 100% | Population Mitotic Cells (%) [4]: 40% | Population Normal (%) [4]: 97% | Population Pyknosed Nuclei (%) [4]: 36% | Population Tubulin-Different-Phenotype (%) [4]: 100% | Total Cell Count [4]: 42 | Population Apoptotic (%) [5]: 24% | Population Fragmented Nuclei (%) [5]: 15% | Population Healthy Nuclei (%) [5]: 66% | Population Hoechst High Intensity Objects (%) [5]: 11% | Population Membrane Permeable-Phenotype (%) [5]: 3% | Population Mitochondria Different-Phenotype (%) [5]: 9% | Population Mitotic Cells (%) [5]: 76% | Population Normal (%) [5]: 88% | Population Pyknosed Nuclei (%) [5]: 17% | Population Tubulin-Different-Phenotype (%) [5]: 11% | Total Cell Count [5]: 157 | Population Apoptotic (%) [6]: 11% | Population Fragmented Nuclei (%) [6]: 8% | Population Healthy Nuclei (%) [6]: 75% | Population Hoechst High Intensity Objects (%) [6]: 3% | Population Membrane Permeable-Phenotype (%) [6]: 2% | Population Mitochondria Different-Phenotype (%) [6]: 6% | Population Mitotic Cells (%) [6]: 88% | Population Normal (%) [6]: 96% | Population Pyknosed Nuclei (%) [6]: 15% | Population Tubulin-Different-Phenotype (%) [6]: 15% | Total Cell Count [6]: 60 | Population Apoptotic (%) [7]: 73% | Population Fragmented Nuclei (%) [7]: 32% | Population Healthy Nuclei (%) [7]: 26% | Population Hoechst High Intensity Objects (%) [7]: 4% | Population Membrane Permeable-Phenotype (%) [7]: 50% | Population Mitochondria Different-Phenotype (%) [7]: 100% | Population Mitotic Cells (%) [7]: 26% | Population Normal (%) [7]: 95% | Population Pyknosed Nuclei (%) [7]: 40% | Population Tubulin-Different-Phenotype (%) [7]: 98% | Total Cell Count [7]: 213 | Population Apoptotic (%) [8]: 68% | Population Fragmented Nuclei (%) [8]: 22% | Population Healthy Nuclei (%) [8]: 30% | Population Hoechst High Intensity Objects (%) [8]: 20% | Population Membrane Permeable-Phenotype (%) [8]: 75% | Population Mitotic Cells (%) [8]: 31% | Population Normal (%) [8]: 80% | Population Pyknosed Nuclei (%) [8]: 47% | Population Tubulin-Different-Phenotype (%) [8]: 100% | Total Cell Count [8]: 50 | Population Apoptotic (%) [9]: 53% | Population Fragmented Nuclei (%) [9]: 11% | Population Healthy Nuclei (%) [9]: 80% | Population Hoechst High Intensity Objects (%) [9]: 7% | Population Membrane Permeable-Phenotype (%) [9]: 2% | Population Mitochondria Different-Phenotype (%) [9]: 13% | Population Mitotic Cells (%) [9]: 46% | Population Normal (%) [9]: 92% | Population Pyknosed Nuclei (%) [9]: 8% | Population Tubulin-Different-Phenotype (%) [9]: 8% | Total Cell Count [9]: 197 | Population Apoptotic (%) [10]: 36% | Population Fragmented Nuclei (%) [10]: 14% | Population Healthy Nuclei (%) [10]: 75% | Population Hoechst High Intensity Objects (%) [10]: 3% | Population Membrane Permeable-Phenotype (%) [10]: 8% | Population Mitochondria Different-Phenotype (%) [10]: 16% | Population Mitotic Cells (%) [10]: 63% | Population Normal (%) [10]: 96% | Population Pyknosed Nuclei (%) [10]: 11% | Population Tubulin-Different-Phenotype (%) [10]: 22% | Total Cell Count [10]: 104 | Population Apoptotic (%) [11]: 95% | Population Fragmented Nuclei (%) [11]: 39% | Population Healthy Nuclei (%) [11]: 5% | Population Hoechst High Intensity Objects (%) [11]: 9% | Population Membrane Permeable-Phenotype (%) [11]: 77% | Population Mitotic Cells (%) [11]: 4% | Population Normal (%) [11]: 90% | Population Pyknosed Nuclei (%) [11]: 55% | Population Tubulin-Different-Phenotype (%) [11]: 88% | Total Cell Count [11]: 177 | Population Apoptotic (%) [12]: 100% | Population Fragmented Nuclei (%) [12]: 13% | Population Healthy Nuclei (%) [12]: 48% | Population Hoechst High Intensity Objects (%) [12]: 32% | Population Membrane Permeable-Phenotype (%) [12]: 92% | Population Mitochondria Different-Phenotype (%) [12]: 100% | Population Mitotic Cells (%) [12]: 0% | Population Normal (%) [12]: 67% | Population Pyknosed Nuclei (%) [12]: 37% | Population Tubulin-Different-Phenotype (%) [12]: 100% | Total Cell Count [12]: 43

CNCc1ccc(-c2cc(-c3nc(-c4ccc(S(=O)(=O)C(C)C)cc4)cnc3N)on2)cc1 [BERZOSERTIB]
Population Apoptotic (%) [1]: 16% and 46% | Population Healthy Nuclei (%) [1]: 6% and 0% | Population Hoechst High Intensity Objects (%) [1]: 31% and 81% | Population Membrane Permeable-Phenotype (%) [1]: 46% and 20% | Population Mitochondria Different-Phenotype (%) [1]: 40% and 20% | Population Mitotic Cells (%) [1]: 83% and 53% | Population Tubulin-Different-Phenotype (%) [1]: 40% and 80% | Total Cell Count [1]: 185 and 523 | Population Apoptotic (%) [2]: 10% | Population Fragmented Nuclei (%) [2]: 41% and 95% | Population Healthy Nuclei (%) [2]: 10% and 1% | Population Hoechst High Intensity Objects (%) [2]: 52% and 83% | Population Membrane Permeable-Phenotype (%) [2]: 42% and 55% | Population Mitotic Cells (%) [2]: 89% | Population Normal (%) [2]: 47% and 16% | Population Pyknosed Nuclei (%) [2]: 48% | Population Apoptotic (%) [3]: 17% and 38% | Population Healthy Nuclei (%) [3]: 4% and 0% | Population Hoechst High Intensity Objects (%) [3]: 49% and 82% | Population Membrane Permeable-Phenotype (%) [3]: 58% and 75% | Population Mitochondria Different-Phenotype (%) [3]: 25% and 0% | Population Mitotic Cells (%) [3]: 82% and 61% | Population Normal (%) [3]: 50% and 17% | Population Tubulin-Different-Phenotype (%) [3]: 41% and 50% | Population Apoptotic (%) [4]: 11% | Population Fragmented Nuclei (%) [4]: 39% and 97% | Population Healthy Nuclei (%) [4]: 9% and 1% | Population Hoechst High Intensity Objects (%) [4]: 45% | Population Membrane Permeable-Phenotype (%) [4]: 31% and 62% | Population Mitochondria Different-Phenotype (%) [4]: 5% and 12% | Population Mitotic Cells (%) [4]: 88% | Population Normal (%) [4]: 54% | Population Apoptotic (%) [5]: 50% | Population Healthy Nuclei (%) [5]: 0% and 11% | Population Hoechst High Intensity Objects (%) [5]: 81% and 50% | Population Membrane Permeable-Phenotype (%) [5]: 50% and 61% | Population Mitotic Cells (%) [5]: 50% | Population Normal (%) [5]: 18% and 49% | Population Tubulin-Different-Phenotype (%) [5]: 50% and 61% | Total Cell Count [5]: 432 and 192 | Population Apoptotic (%) [6]: 28% | Population Fragmented Nuclei (%) [6]: 37% and 97% | Population Hoechst High Intensity Objects (%) [6]: 56% and 82% | Population Membrane Permeable-Phenotype (%) [6]: 38% and 44% | Population Mitochondria Different-Phenotype (%) [6]: 33% and 11% | Population Mitotic Cells (%) [6]: 71% | Population Normal (%) [6]: 43% and 17% | Population Pyknosed Nuclei (%) [6]: 41% | Population Tubulin-Different-Phenotype (%) [6]: 47% and 55% | Total Cell Count [6]: 92 and 244 | Population Apoptotic (%) [7]: 33% and 22% | Population Fragmented Nuclei (%) [7]: 19% | Population Healthy Nuclei (%) [7]: 10% | Population Hoechst High Intensity Objects (%) [7]: 59% | Population Membrane Permeable-Phenotype (%) [7]: 61% | Population Mitotic Cells (%) [7]: 66% and 77% | Population Normal (%) [7]: 40% | Population Pyknosed Nuclei (%) [7]: 70% | Population Tubulin-Different-Phenotype (%) [7]: 75% | Population Apoptotic (%) [8]: 14% and 40% | Population Fragmented Nuclei (%) [8]: 38% and 98% | Population Healthy Nuclei (%) [8]: 15% and 0% | Population Hoechst High Intensity Objects (%) [8]: 51% and 82% | Population Mitochondria Different-Phenotype (%) [8]: 21% and 16% | Population Mitotic Cells (%) [8]: 85% and 60% | Population Normal (%) [8]: 48% and 17% | Population Tubulin-Different-Phenotype (%) [8]: 36% and 66%
